pIC50: −log10 of the molar value. Activity calls are given as the source filed them. The calls are words filed in the database; no cut-off is given here.
Legend:
cells = details: Homo sapiens, MCF7:5C, 168 h; for IC50: read-out: pIC50 (converted)
[1] = Antiproliferative activity against human MCF7:WS8 cells assessed as reduction in cell viability incubated for 5 days by Hoechst 33258 dye based assay; assay type: functional; details: MCF7:WS8, 120 h
Summary of the method: (§1)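 Cells were seeded at 5000 per well; MCF7:WS8 had been estrogen-stripped for 2 days first. Compounds were serially diluted in DMSO, with 0.01% DMSO as vehicle. The medium was removed on day 5 (MCF7:WS8) or day 7 (MCF7:5C), and cells were lysed by freezing at −80 °C overnight. DNA was measured by Hoechst 33258 fluorescence. Maximum efficacy was normalized to vehicle (0%) and no cells (100%); at least three biological replicates.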

[2] = Antiproliferative activity against human MCF7:WS8 cells assessed as reduction in cell viability incubated for 5 days by Hoechst 33258 dye based assay relative to control; assay type: functional; details: MCF7:WS8, 120 h
Summary of the method: as §1

Estrogen receptor [3] = target: T1, Estrogen receptor (Homo sapiens, UniProt P03372); test: Inhibition of ERalpha in human MCF7:WS8 cells assessed as increase in degradation of ERalpha incubated for 24 hrs by In-Cell Western assay; assay type: cell-based
T1 sequence (P03372 whole entry): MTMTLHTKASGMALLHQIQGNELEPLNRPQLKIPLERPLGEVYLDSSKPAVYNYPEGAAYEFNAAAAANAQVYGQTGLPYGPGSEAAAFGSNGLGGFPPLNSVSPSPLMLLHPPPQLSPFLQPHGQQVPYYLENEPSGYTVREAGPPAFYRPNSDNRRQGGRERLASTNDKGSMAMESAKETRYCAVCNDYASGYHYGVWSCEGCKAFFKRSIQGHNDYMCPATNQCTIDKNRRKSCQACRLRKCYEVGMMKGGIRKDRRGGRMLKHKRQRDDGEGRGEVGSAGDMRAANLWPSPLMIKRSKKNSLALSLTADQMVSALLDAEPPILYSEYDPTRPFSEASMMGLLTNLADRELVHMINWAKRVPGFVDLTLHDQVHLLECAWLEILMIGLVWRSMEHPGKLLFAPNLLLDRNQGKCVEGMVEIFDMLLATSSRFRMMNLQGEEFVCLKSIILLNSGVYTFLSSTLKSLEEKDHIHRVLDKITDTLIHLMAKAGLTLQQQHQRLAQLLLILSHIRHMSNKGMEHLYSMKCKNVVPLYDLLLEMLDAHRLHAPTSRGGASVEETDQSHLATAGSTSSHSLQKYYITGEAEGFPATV
Summary of the method: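 MCF7:WS8 cells were estrogen-stripped for 2 days and plated at 2.5 × 10^4 per well. ERα was detected by in-cell western (H10 antibody), with signal normalized to CellTag 700.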

[4] = target: T2, Estrogen receptor (Homo sapiens) (UniProt P03372); test: Inhibition of ERalpha in human MCF7:WS8 cells assessed as increase in degradation of ERalpha incubated for 24 hrs by In-Cell Western assay relative to control; assay type: cell-based
T2 sequence (whole entry): T1 sequence (P03372 whole entry)
Summary of the method: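 MCF7:WS8 cells were estrogen-stripped for 2 days and plated at 2.5 × 10^4 per well. After 48 h they were treated for 24 h. ERα was detected by in-cell western (H10 antibody), with signal normalized to CellTag 700.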

[5] = Antiproliferative activity against human MCF7:5C cells assessed as reduction in cell viability incubated for 7 days by Hoechst 33258 dye based assay relative to control; assay type: functional; details: 168 h
Summary of the method: as §1

Estrogen receptor [6] = target: T1, Estrogen receptor; test: Antagonist activity at ERalpha in human MCF7:WS8 cells incubated for 18 hrs by dual luciferase reporter gene assay relative to control; assay type: cell-based
Summary of the method: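 MCF7:WS8 cells were estrogen-deprived for 3 days (phenol red-free RPMI, stripped FBS), then plated and grown 24 h. They were co-transfected for 6 h with a 3×vitellogenin ERE-firefly luciferase plasmid and a pRL-TK Renilla plasmid. Compounds were given in competition with 1 nM E2 for 18 h, then dual luciferase was read.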

T47D [7] = test: Cytotoxicity against human T47D 3D spheroid cells harboring Y537S mutant assessed as reduction in tumor cell viability at 10 nM incubated for 14 days by celltiter-glo 3D cell viability assay
T47D [8] = test: Cytotoxicity against human T47D 3D spheroid cells harboring D538G mutant assessed as reduction in tumor cell viability at 10 nM incubated for 14 days by celltiter-glo 3D cell viability assay
T47D [9] = test: Cytotoxicity against human T47D 3D spheroid cells assessed as reduction in tumor cell viability at 10 nM incubated for 14 days by celltiter-glo 3D cell viability assay
[10] = Drug concentration in C57BL/6 mouse brain at 100 mg/kg, po measured after 2 hrs by LC/MS-MS analysis; assay type: ADME, organism-based; details: read-out: Drug uptake
Summary of the method: (§2)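 PK screen in female C57BL/6 mice (N = 3 per time point). Dosed by gavage at 100 mg/kg in HPβD/PEG-400. Plasma and brain were taken from perfused mice at 30 and 120 min. Quantified by LC-MS/MS in MRM mode, with standard curves in each matrix and a common internal standard. Values are mean and s.d.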

[11] = Plasma concentration in C57BL/6 mouse at 100 mg/kg, po measured after 2 hrs by LC/MS-MS analysis; assay type: ADME, organism-based
Summary of the method: as §2

[12] = Plasma concentration in C57BL/6 mouse at 100 mg/kg, po measured after 0.5 hrs by LC/MS-MS analysis; assay type: ADME, organism-based
Summary of the method: as §2

[13] = Drug concentration in C57BL/6 mouse brain at 100 mg/kg, po measured after 0.5 hrs by LC/MS-MS analysis; assay type: ADME, organism-based; details: read-out: Drug uptake
Summary of the method: as §2

Homo sapiens [14] = species: Homo sapiens; test: Cytotoxicity against human MCF7:WS8 3D spheroid cells assessed as reduction in tumor spheroid size at 10 nM incubated for 14 days
Homo sapiens [15] = species: Homo sapiens; test: Cytotoxicity against human MCF7:WS8 3D spheroid cells assessed as reduction in tumor cell viability at 10 nM incubated for 14 days by celltiter-glo 3D cell viability assay
MCF7:TAM1 = test: Cytotoxicity against human MCF7:TAM1 3D spheroid cells assessed as reduction in tumor cell viability at 10 nM incubated for 14 days by celltiter-glo 3D cell viability assay

Row | Structure (SMILES) | IC50 (cells) [nM] | pIC50 [1] | Emax [2] [%] | pIC50 (Estrogen receptor [3]) | Efficacy [4] [%] | Emax [5] [%] | pIC50 (Estrogen receptor [6]) | Activity (T47D [7]) | Activity (T47D [8]) | Activity (T47D [9]) | pIC50 (cells) | concentration at 2 h [10] [nM] | concentration at 2 h [11] [nM] | concentration at 0.5 h [12] [nM] | concentration at 0.5 h [13] [nM] | Activity (Homo sapiens [14]) | Activity (Homo sapiens [15]) | Activity (MCF7:TAM1)
1 | Cc1cc(F)cc(C)c1C(=O)c1sc2cc(O)ccc2c1Oc1ccc(OCCN2CC[C@H](CF)C2)cc1 | 1 | 9.39 | 70 | 8.52 | 42 | 42 |  |  |  |  |  |  |  |  |  |  |  | 
2 | O=C(c1ccccc1)c1sc2cc(O)ccc2c1Oc1ccc(OCCN2CC(CF)C2)cc1 | 0.263 | 9.76 | 64 | 8.99 | 85 | 48 | 8.37 |  |  |  |  |  |  |  |  |  |  | 
3 | CC1=C(c2cccc(O)c2)[C@H](c2ccc(OCCN3CC(CF)C3)cc2)Oc2ccc(O)cc21 |  |  |  |  |  |  |  | Active | Active | Active |  |  |  |  |  |  |  | 
4 | O=C(c1ccc(O)cc1)c1sc2cc(O)ccc2c1Oc1ccc(OCCN2CC(CF)C2)cc1 |  | 9.15 | 73 | 8.09 | 47 |  | 7.19 |  |  |  | < 7.00 |  |  |  |  |  |  | 
5 | Cc1ccccc1C(=O)c1sc2cc(O)ccc2c1Oc1ccc(OCCN2CCC2)cc1 | 1.29 | 9.04 | 70 | 8.72 | 37 | 31 |  |  |  |  |  |  |  |  |  |  |  | 
6 | Cc1cc(F)ccc1C(=O)c1sc2cc(O)ccc2c1Oc1ccc(OC2CN(CCCF)C2)cc1 | 0.117 | 9.77 | 69 | 8.03 | 95 | 45 | 8.28 |  |  |  |  |  |  |  |  |  |  | 
7 | Cc1cc(F)cc(C)c1C(=O)c1sc2cc(O)ccc2c1Oc1ccc(OCCN2CC[C@@H](CF)C2)cc1 | 1.07 | 9.20 | 66 | 8.23 | 84 | 34 | 7.92 |  |  |  |  | 276 | 163 | 211 | 121 |  |  | 
8 | CC/C(=C(\c1ccc(O)cc1)c1ccc(OCCN(C)C)cc1)c1ccccc1 |  |  |  |  |  |  |  | Active | Active | Active |  |  |  |  |  |  |  | 
9 | Cc1ccccc1C(=O)c1sc2cc(O)ccc2c1Oc1ccc(OCCN2CC[C@@H](CF)C2)cc1 | 0.0871 | 10.90 | 85 | 7.98 | 84 | 67 |  |  |  |  |  |  |  |  |  |  |  | 
10 | Cc1cc(F)cc(C)c1C(=O)c1sc2cc(O)ccc2c1Oc1ccc(OCCN2CC(CF)C2)cc1 | 2.14 | 9.33 | 73 | 8.85 | 85 | 47 | 8.46 |  |  |  |  | 588 | 659 | 786 | 750 | Active | Active | Active
11 | O=C(c1cccc(F)c1)c1sc2cc(O)ccc2c1Oc1ccc(OCCN2CC(CF)C2)cc1 | 0.295 | 9.64 | 78 |  |  | 36 |  |  |  |  |  |  |  |  |  |  |  | 
12 | O=C(c1ccccc1)c1sc2cc(O)ccc2c1Oc1ccc(OC2CN(CCCF)C2)cc1 | 0.162 | 9.54 | 67 | 9.15 | 88 | 41 | 9.30 |  |  |  |  |  |  |  |  |  |  | 

Reference: ChEMBL document CHEMBL4354825, “Design and Synthesis of Basic Selective Estrogen Receptor Degraders for Endocrine Therapy Resistant Breast Cancer” (J Med Chem, 2019)
